# Results from different studies.
# Protocols differ between the studies behind these lines.
# ACVR2A: Activin receptor type-2A (ACVR2A, Homo sapiens, UniProt P27037)
# BRD9: Bromodomain-containing protein 9 (BRD9, Homo sapiens, UniProt Q9H8M2)
Compound,target,test,setting,endpoint,result
Cc1cc(O)c(-c2ccc([C@@H](C)CN(C)C)cc2)c2c1[nH]c(=O)c1sccc12,"STE20-related kinase adapter protein beta (Homo sapiens, UniProt Q9C0K7)","enzyme activity, inhibitor","0.1 µM, lysate",inhibition,18.9%
Cc1ncc(-c2cc3cc(-c4c(C)ccc(O)c4C)cnc3[nH]2)cn1,"Membrane-associated tyrosine- and threonine-specific cdc2-inhibitory kinase (PKMYT1, Homo sapiens, UniProt Q99640)","cell-free assay, TR-FRET",3.333 µM,inhibition,104%
C1=C/COCc2cc(ccc2OCCN2CCCC2)Nc2nccc(n2)-c2cccc(c2)COC/1,"Bone morphogenetic protein receptor type-1A (BMPR1A, Homo sapiens, UniProt P36894)",binding,0.1 µM,remaining binding,89%
CCCCC(=O)Nc1ccc(-c2ccc3ncn(CCC)c(=O)c3c2)cn1,ACVR2A,"binding, competition with immobilised ligand",0.5 µM,remaining binding,95%
COc1cc(-c2cc(C(C)=O)n3ccccc23)c(OC)cc1C(C)=O,BRD9,"thermal stability, DSF",200 µM,ΔTm,7.5 °C
COc1ccc2oc(-c3ccc4nc(N)oc4c3)c/c(=N\c3ccccc3NC(=O)CCN)c2c1,ACVR2A,"binding, competition with immobilised ligand",1 µM,remaining binding,109%
CC(=O)c1cc(-c2cccc(C(F)(F)F)c2)c2ccccn12,BRD9,"thermal stability, DSF",200 µM,ΔTm,3 °C
NC/C(=C\F)COc1cccc(Cn2c(=S)[nH]c(=O)c3[nH]cnc32)c1,"Beta-2 adrenergic receptor (ADRB2, Homo sapiens, UniProt P07550)","ligand displacement, radioligand",10 µM,inhibition,< 50%
COc1cc(C(C)O)c(OC)cc1-c1cc(C(C)=O)n2ccccc12 (stereo not drawn),BRD9,"thermal stability, DSF",200 µM,ΔTm,9.9 °C
CCN1/C(=C/C(C)=O)Sc2ccc(F)cc21,"Cannabinoid receptor 2 (CNR2, Homo sapiens, UniProt P34972)","ligand displacement, radioligand",10 µM,inhibition,16.8%
CC(=O)ON=C1C=CC(=C(C#N)c2ccccc2)C=C1,"Serine/threonine-protein kinase haspin (HASPIN, Homo sapiens, UniProt Q8TF76)","enzyme activity, inhibitor, ADP detection",20 µM,activity vs control,57%
COc1cc(-c2cc(C(C)=O)n3ccccc23)cc(OC)c1CN(C)C,BRD9,"thermal stability, DSF",200 µM,ΔTm,16.5 °C
